Measured values as given in ChEMBL document CHEMBL3046353, “Synthesis and fungicidal activity of some 5-membered heterocyclic derivatives containing benzimidazoles” (1993).
Active and inactive are the calls of the source. The rule behind the calls is not given here.

Tests used:
[1] = test system: Sagittaria latifolia; experiment: Herbicidal activity against Sagittaria latifolia (broadleaf arrowhead) under paddy conditions; type: functional, organism-based
[2] = test system: Sagittaria latifolia; experiment: Pre-emergence herbicidal activity against Sagittaria latifolia (broadleaf arrowhead); type: functional, organism-based
[3] = test system: Sagittaria latifolia; experiment: Post-emergence herbicidal activity against Sagittaria latifolia (broadleaf arrowhead); type: functional, organism-based
[4] = test system: Schoenoplectus acutus; experiment: Herbicidal activity against Schoenoplectus acutus (hardstem bulrush) under paddy conditions; type: functional, organism-based
[5] = test system: Schoenoplectus acutus; experiment: Post-emergence herbicidal activity against Schoenoplectus acutus (hardstem bulrush); type: functional, organism-based
[6] = test system: Schoenoplectus acutus; experiment: Pre-emergence herbicidal activity against Schoenoplectus acutus (hardstem bulrush); type: functional, organism-based
[7] = test system: Echinochloa crus-galli; experiment: Herbicidal activity against Echinochloa crus-galli (barnyard grass) under paddy conditions; type: functional, organism-based
[8] = test system: Echinochloa crus-galli; experiment: Post-emergence herbicidal activity against Echinochloa crus-galli (barnyard grass); type: functional, organism-based
[9] = test system: Oryza sativa; experiment: Herbicidal activity against Oryza sativa (rice) under paddy conditions; type: functional, organism-based
[10] = test system: Echinochloa crus-galli; experiment: Pre-emergence herbicidal activity against Echinochloa crus-galli (barnyard grass); type: functional, organism-based
[11] = test system: Oryza sativa; experiment: Pre-emergence herbicidal activity against Oryza sativa (rice); type: functional, organism-based
[12] = test system: Abutilon theophrasti; experiment: Post-emergence herbicidal activity against Abutilon theophrasti (velvetleaf); type: functional, organism-based
[13] = test system: Oryza sativa; experiment: Post-emergence herbicidal activity against Oryza sativa (rice); type: functional, organism-based
[14] = test system: Abutilon theophrasti; experiment: Pre-emergence herbicidal activity against Abutilon theophrasti (velvetleaf); type: functional, organism-based
[15] = test system: Convolvulaceae; experiment: Herbicidal activity against Convolvulaceae (morning glory family) under paddy conditions; type: functional, organism-based
[16] = test system: Convolvulaceae; experiment: Post-emergence herbicidal activity against Convolvulaceae (morning glory family); type: functional, organism-based
[17] = test system: Avena sativa; experiment: Herbicidal activity against Avena sativa under paddy conditions; type: functional, organism-based
[18] = test system: Convolvulaceae; experiment: Pre-emergence herbicidal activity against Convolvulaceae (morning glory family); type: functional, organism-based
[19] = test system: Avena sativa; experiment: Pre-emergence herbicidal activity against Avena sativa; type: functional, organism-based
[20] = test system: Avena sativa; experiment: Post-emergence herbicidal activity against Avena sativa; type: functional, organism-based
[21] = test system: Spodoptera litura; experiment: Insecticidal activity against Spodoptera litura; type: functional, organism-based
[22] = test system: Tetranychus cinnabarinus; experiment: Insecticidal activity against Tetranychus cinnabarinus (carmine spider mite); type: functional, organism-based
[23] = test system: Culex pipiens pallens; experiment: Insecticidal activity against Culex pipiens pallens (mosquito) at 3 to 5 ppm; type: functional, organism-based
[24] = test system: Musca domestica; experiment: Insecticidal activity against Musca domestica (house fly); type: functional, organism-based
[25] = test system: Rhizoctonia solani; experiment: Fungicidal activity against Rhizoctonia solani at 500 ppm after 7 days by poisoned food technique; type: functional; settings: 168 h, read-out: GI
Outline: (§1)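 Cultures kept on potato dextrose agar. Each compound, dissolved in acetone, was added to potato dextrose agar at a final 500 ppm (w/v) (poisoned food technique). A disc cut from the periphery of a seven-day-old culture was inoculated onto each set. Control sets held potato dextrose agar only. The read-out is percentage inhibition of fungal growth relative to control.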

[26] = test system: Helminthosporium; experiment: Fungicidal activity against Helminthosporium oryzae at 500 ppm after 7 days by poisoned food technique; type: functional; settings: 168 h, read-out: GI; outline: as §1

| Compound | Activity [1] | Activity [2] | Activity [3] | Activity [4] | Activity [5] | Activity [6] | Activity [7] | Activity [8] | Activity [9] | Activity [10] | Activity [11] | Activity [12] | Activity [13] | Activity [14] | Activity [15] | Activity [16] | Activity [17] | Activity [18] | Activity [19] | Activity [20] | also measured |
| --- | --- | --- | --- | --- | --- | --- | --- | --- | --- | --- | --- | --- | --- | --- | --- | --- | --- | --- | --- | --- | --- |
| Cc1ccc2[nH]c(CSc3nnc(-c4ccccc4)s3)nc2c1 | inactive | inactive | inactive | inactive | inactive | inactive | inactive | inactive | inactive | inactive | inactive | inactive | inactive | inactive | inactive | inactive | inactive | inactive | inactive | inactive | Activity [21]: inactive; Activity [22]: inactive; Activity [23]: Active; Activity [24]: inactive; inhibition of growth at 500 ppm [25]: 64.5%; inhibition of growth at 500 ppm [26]: 71.3% |
| Cc1ccc2[nH]c(CSc3nc4ccccc4[nH]3)nc2c1 | inactive | inactive | inactive | inactive | inactive | inactive | inactive | inactive | inactive | inactive | inactive | inactive | inactive | inactive | inactive | inactive | inactive | inactive | inactive | inactive | Activity [21]: inactive; Activity [22]: inactive; Activity [23]: Active; Activity [24]: inactive; inhibition of growth at 500 ppm [25]: 61.3%; inhibition of growth at 500 ppm [26]: 81.3% |
| c1ccc(-c2nnc(SCc3nc4ccccc4[nH]3)o2)cc1 | inactive | inactive | inactive | inactive | inactive | inactive | inactive | inactive | inactive | inactive | inactive | inactive | inactive | inactive | inactive | inactive | inactive | inactive | inactive | inactive | Activity [21]: inactive; Activity [22]: inactive; Activity [23]: Active; Activity [24]: inactive; inhibition of growth at 500 ppm [25]: 65.2%; inhibition of growth at 500 ppm [26]: 73.5% |
| Cc1ccc2[nH]c(CSc3nnc(-c4ccccc4)n3N)nc2c1 | inactive | inactive | inactive | inactive | inactive | inactive | inactive | inactive | inactive | inactive | inactive | inactive | inactive | inactive | inactive | inactive | inactive | inactive | inactive | inactive | Activity [21]: inactive; Activity [22]: inactive; Activity [23]: Active; Activity [24]: inactive; inhibition of growth at 500 ppm [25]: 70.5%; inhibition of growth at 500 ppm [26]: 81.2% |
| Clc1ccc(-c2nnc(SCc3nc4ccccc4[nH]3)s2)cc1 | inactive | inactive | inactive | inactive | inactive | inactive | inactive | inactive | inactive | inactive | inactive | inactive | inactive | inactive | inactive | inactive | inactive | inactive | inactive | inactive | Activity [21]: inactive; Activity [22]: inactive; Activity [23]: Active; Activity [24]: inactive; inhibition of growth at 500 ppm [25]: 39%; inhibition of growth at 500 ppm [26]: 52.5% |
